Structures are written as SMILES. ≈ marks a conversion by molar mass, not a printed value. Where only a bound is given, the exact number is not on record here.

Experimental findings from ChEMBL document CHEMBL1255410, “Activity of the investigational fluoroquinolone finafloxacin against ciprofloxacin-sensitive and -resistant Acinetobacter baumannii isolates” (2010) are described below.

What all share (type): functional
The subject of assay [1] is Acinetobacter baumannii. The assay is described as follows: Antimicrobial activity against Acinetobacter baumannii isolate 60 harboring GyrA Ser83-Leu and ParC Ser80-Leu mutation at pH 7.2. Put shortly:
(§1)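 Agar dilution MIC on Mueller-Hinton agar under standard conditions (pH 7.2). Antibiotic-containing plates were made the same day from freshly prepared medium. Agar pH was checked after solidifying. Both fluoroquinolones were tested simultaneously against A. baumannii isolates with characterized gyrA/parC genes. MICs are in μg/ml.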

Assay [2] deals with Acinetobacter baumannii. The assay is described as follows: Antimicrobial activity against Acinetobacter baumannii isolate 18 at pH 5.8. In outline: (§2)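 MIC by agar dilution on Mueller-Hinton agar acidified to pH 5.8 with HCl before antibiotic-containing plates were poured. Agar pH was rechecked once the agar had solidified. Isolates had characterized gyrA/parC genes. Plates for both drugs were made the same day from fresh media, and MICs were read in parallel with the standard-pH set.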

The test system of assay [3] is Acinetobacter baumannii. As to the kind of experiment: Antimicrobial activity against Acinetobacter baumannii isolate 59 harboring GyrA Ser83-Leu and ParC Glu84-Lys mutation at pH 5.8. In outline: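 Agar dilution MIC on Mueller-Hinton agar acidified to pH 5.8 with HCl before the antibiotic-containing plates were poured. Agar pH was checked after solidifying. Plates were made the same day from fresh medium. Both fluoroquinolones were tested simultaneously against A. baumannii isolates with characterized gyrA/parC genes. MICs are in μg/ml.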

The test system of assay [4] is Acinetobacter baumannii. As to the kind of experiment: Antimicrobial activity against Acinetobacter baumannii isolate 33 harboring GyrA Ser83-Leu mutation at pH 7.2. In outline: (§3)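 Agar dilution MIC on Mueller-Hinton agar. For the acidic condition, HCl was added to bring the agar to pH 5.8 before pouring the antibiotic plates, and the pH was checked after the agar set. The standard condition was pH 7.2. Both drugs' plates were made the same day from fresh medium, and MICs were read at the same time.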

Assay [5] concerns Acinetobacter baumannii. As to the kind of experiment: Antimicrobial activity against Acinetobacter baumannii isolate 17 at pH 7.2. In outline: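 MIC by agar dilution on Mueller-Hinton agar under standard conditions (pH 7.2), against isolates with characterized gyrA/parC genes. Agar pH was checked after solidifying. Plates for both drugs were prepared the same day from freshly made media, and MICs were determined simultaneously with the pH 5.8 set.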

For assay [6], the system named is Acinetobacter baumannii. As to the kind of experiment: Antimicrobial activity against Acinetobacter baumannii isolate 36 harboring GyrA Ser83-Leu mutation at pH 7.2. In outline:
as §3

For assay [7], the system named is Acinetobacter baumannii. As to the kind of experiment: Antimicrobial activity against Acinetobacter baumannii isolate 46 harboring GyrA Ser83-Leu and ParC Ser80-Leu mutation at pH 5.8. Put shortly:
as §3

Assay [8] concerns Acinetobacter baumannii. The assay is described as follows: Antimicrobial activity against Acinetobacter baumannii isolate 16 at pH 5.8. In outline: as §2
Assay [9] relates to Acinetobacter baumannii. The assay is described as follows: Antimicrobial activity against Acinetobacter baumannii isolate 48 harboring GyrA Ser83-Leu and ParC Ser80-Leu mutation at pH 5.8. In outline:
as §3

Assay [10] relates to Acinetobacter baumannii. As to the kind of experiment: Antimicrobial activity against Acinetobacter baumannii isolate 46 harboring GyrA Ser83-Leu and ParC Ser80-Leu mutation at pH 7.2. Put shortly: as §3
Assay [11] concerns Acinetobacter baumannii. The assay is described as follows: Antimicrobial activity against Acinetobacter baumannii isolate 47 harboring GyrA Ser83-Leu and ParC Ser80-Phe mutation at pH 7.2. Put shortly: as §3
Assay [12] relates to Acinetobacter baumannii. The assay is described as follows: Antimicrobial activity against Acinetobacter baumannii isolate 45 harboring GyrA Ser83-Leu and ParC Ser80-Leu mutation at pH 7.2. Put shortly:
as §3

For assay [13], the system named is Acinetobacter baumannii. The assay is described as follows: Antimicrobial activity against adeB overexpressing Acinetobacter baumannii isolate 68 harboring GyrA Ser83-Leu and ParC Ser80-Leu mutation at pH 7.2. In outline: as §1

On to `O=C(O)c1cn(C2CC2)c2cc(N3CCNCC3)c(F)cc2c1=O` [CIPROFLOXACIN], for which the MIC in assay [1] was 128 µg/mL (≈ 386 µM); in assay [2], 8 µg/mL (≈ 24.1 µM); in assay [3] it was greater than 128 µg/mL; in assay [4], 8 µg/mL (≈ 24.1 µM); in assay [5] it was 1 µg/mL (≈ 3.02 µM); in assay [6], 16 µg/mL (≈ 48.3 µM). For the same compound, the MIC in assay [7] was greater than 128 µg/mL; in [8] it was 4 µg/mL (≈ 12.1 µM); in [9] it was greater than 128 µg/mL.

Regarding `N#Cc1c(N2C[C@@H]3NCCO[C@H]3C2)c(F)cc2c(=O)c(C(=O)O)cn(C3CC3)c12` [FINAFLOXACIN], the MIC came out at 16 µg/mL (≈ 40.2 µM) in assay [10]; 64 µg/mL (≈ 161 µM) in [1]; 32 µg/mL (≈ 80.3 µM) in assay [11]; 0.12 µg/mL (≈ 0.301 µM) in [2]; 16 µg/mL (≈ 40.2 µM) in [12]; 8 µg/mL (≈ 20.1 µM) in [3]. Further, the MIC was 16 µg/mL (≈ 40.2 µM) in [4]; 1 µg/mL (≈ 2.51 µM) in assay [5]; 64 µg/mL (≈ 161 µM) in [13]; 16 µg/mL (≈ 40.2 µM) in assay [6]; 2 µg/mL (≈ 5.02 µM) in assay [7]; 0.12 µg/mL (≈ 0.301 µM) in assay [8]. Also, in assay [9], it took 2 µg/mL (≈ 5.02 µM) to inhibit growth (MIC).

As a reminder, the MIC is the lowest concentration that inhibits growth of the organism. A higher MIC goes with weaker potency.
